In brackets after ≈: the same amount, converted by molar mass.
How the values were obtained:
Staphylococcus aureus [1] = assay: Antimicrobial activity against Panton-valentine leucocidin-positive community-acquired methicillin-resistant Staphylococcus aureus isolate MEH2225605 infected in human THP-1 cells assessed as bacterial count per mg of cell protein at high extracellular compound concentration after 24 hrs at pH 5.5; type: functional
In short: (§1)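 THP-1 human macrophages infected with S. aureus (postphagocytosis inoculum 1.5 × 10^6 to 3.0 × 10^6 CFU/mg cell protein), then incubated 24 h with increasing extracellular antibiotic concentrations. Change in log10 CFU/mg cell protein from the postphagocytosis inoculum, n = 3. Hill function fitted on log-transformed data. Low-concentration value (E0) and high-concentration value (Emax) are extrapolated. Where a pH is given, concentrations are expressed as multiples of the broth MIC at that pH.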

Staphylococcus aureus [2] = assay: Antimicrobial activity against Panton-valentine leucocidin-positive community-acquired methicillin-resistant Staphylococcus aureus NRS192 infected in human THP-1 cells assessed as bacterial count per mg of cell protein at high extracellular compound concentration after 24 hrs; type: functional; in short: as §1
Staphylococcus aureus [3] = assay: Antimicrobial activity against methicillin-susceptible Staphylococcus aureus NRS52 infected in human THP-1 cells assessed as bacterial count per mg of cell protein at high extracellular compound concentration after 24 hrs at pH 7.4; type: functional
In short: (§2)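 Human THP-1 macrophage-like cells were infected with S. aureus to a postphagocytosis inoculum of 1.5 × 10^6 to 3.0 × 10^6 CFU/mg cell protein. Cells were then exposed 24 h to increasing extracellular antibiotic concentrations. Response was the log10 CFU change per mg protein from the postphagocytosis inoculum, n = 3. A Hill function was fitted on log-transformed axes. E0 and Emax were extrapolated to infinitely low and high concentrations. Cs was read by graphical interpolation. Concentrations were expressed as multiples of the broth MIC at pH 5.5 or pH 7.4.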

Staphylococcus aureus [4] = assay: Antimicrobial activity against hospital-acquired vancomycin-intermediate Staphylococcus aureus NRS126 infected in human THP-1 cells assessed as bacterial count per mg of cell protein at high extracellular compound concentration after 24 hrs; type: functional; in short: as §2
Staphylococcus aureus [5] = assay: Antimicrobial activity against methicillin-susceptible Staphylococcus aureus ATCC 25923 infected in human keratinocytes assessed as change in bacterial count after 24 hrs; type: functional, organism-based; conditions: ATCC 25923, 24 h
In short: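 Primary human skin keratinocytes were grown in defined keratinocyte serum-free medium and infected with S. aureus to 1.5 × 10^6 to 3.0 × 10^6 CFU/mg cell protein. Cells were exposed 24 h to increasing extracellular concentrations. Response was the log10 CFU change from the postphagocytosis inoculum, fitted by a Hill equation with slope 1. Cs is the concentration giving CFU equal to the original inoculum, found by graphical interpolation.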

Staphylococcus aureus [6] = assay: Ratio of MIC for hospital-acquired methicillin-resistant Staphylococcus aureus ATCC 33591 by microdilution method at pH 7.4 to ratio of MIC for hospital-acquired methicillin-resistant Staphylococcus aureus ATCC 33591 by microdilution method at pH 5.5; type: functional
In short: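 MICs were determined by broth microdilution at pH 7.4 and pH 5.5. Broth was adjusted before inoculation, and pH was confirmed maintained (±0.1 unit) at the end.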

Staphylococcus aureus [7] = assay: Antimicrobial activity against hospital-acquired vancomycin-intermediate Staphylococcus aureus NRS18 infected in human THP-1 cells assessed as bacterial count per mg of cell protein at high extracellular compound concentration after 24 hrs; type: functional; in short: as §2
MecA = target: T1, MecA (Staphylococcus aureus, UniProt Q7DHH4); assay: Binding affinity to Staphylococcus aureus ATCC […] PBP2a by Western blotting at pH 7.4 in presence of 100 uM Bocillin FL
T1 sequence (Q7DHH4 whole entry): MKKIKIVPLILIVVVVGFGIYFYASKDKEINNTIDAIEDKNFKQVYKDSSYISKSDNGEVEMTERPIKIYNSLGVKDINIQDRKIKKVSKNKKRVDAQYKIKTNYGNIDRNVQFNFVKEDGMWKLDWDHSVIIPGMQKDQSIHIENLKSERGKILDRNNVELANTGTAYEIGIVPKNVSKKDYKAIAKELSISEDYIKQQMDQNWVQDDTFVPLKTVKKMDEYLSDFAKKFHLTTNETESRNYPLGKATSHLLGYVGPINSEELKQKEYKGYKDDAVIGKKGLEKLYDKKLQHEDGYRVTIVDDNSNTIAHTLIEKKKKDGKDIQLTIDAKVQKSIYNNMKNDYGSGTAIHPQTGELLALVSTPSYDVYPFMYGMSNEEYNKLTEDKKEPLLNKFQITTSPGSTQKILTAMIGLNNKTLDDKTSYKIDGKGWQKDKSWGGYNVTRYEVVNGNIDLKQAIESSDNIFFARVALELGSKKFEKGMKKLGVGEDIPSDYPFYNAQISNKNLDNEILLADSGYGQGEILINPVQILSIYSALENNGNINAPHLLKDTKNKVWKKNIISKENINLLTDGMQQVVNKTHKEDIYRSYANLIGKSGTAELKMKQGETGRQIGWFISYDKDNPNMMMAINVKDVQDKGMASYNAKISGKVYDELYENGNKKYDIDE
In short: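 Soluble truncated PBP 2a (ΔM1-Y23) was expressed in E. coli Rosetta 2(DE3) and purified. It was preincubated 25 min at 37°C with increasing cephalosporin concentrations, then 100 μM Bocillin FL was added for 25 min at 37°C at pH 5.5 or 7.4. Samples were run on SDS-PAGE and blotted with anti-bodipy antibody plus HRP secondary. Bands were detected by chemiluminescence and quantified by densitometry.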

Staphylococcus aureus [8] = assay: Antimicrobial activity against Panton-valentine leucocidin-positive community-acquired methicillin-resistant Staphylococcus aureus STA 228 infected in human THP-1 cells assessed as change in bacterial count after 24 hrs; type: functional, organism-based; conditions: STA 228, THP-1, 24 h; in short: as §1
Staphylococcus aureus [9] = assay: Antimicrobial activity against hospital-acquired methicillin-resistant Staphylococcus aureus ATCC 33592 infected in human THP-1 cells assessed as bacterial count per mg of cell protein at low extracellular compound concentration after 24 hrs; type: functional
In short: (§3)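 THP-1 macrophages infected as described previously, with a postphagocytosis inoculum of 1.5 × 10⁶ to 3.0 × 10⁶ CFU/mg cell protein. Cells were exposed 24 h to increasing extracellular antibiotic concentrations. Response is the change in log10 CFU/mg protein from the inoculum (n = 3), fitted to a Hill function. E0 and Emax were extrapolated to infinitely low and high concentrations. EC50 and static concentration (graphical interpolation) are expressed as multiples of the broth MIC at pH 5.5 or 7.4.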

Staphylococcus aureus [10] = assay: Bacteriostatic activity against hospital-acquired vancomycin-intermediate Staphylococcus aureus NRS18 infected in human THP-1 cells assessed as change in bacterial count after 24 hrs at pH 5.5; type: functional
In short: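 Human THP-1 macrophage-like cells were infected with S. aureus; the post-phagocytosis inoculum was 1.5 × 10^6 to 3.0 × 10^6 CFU/mg cell protein. Cells were exposed 24 h to increasing extracellular drug levels. Change in log10 CFU/mg protein from the inoculum was fitted to a Hill function (n = 3). Static concentration was read by graphical interpolation, as a multiple of the pH 5.5 broth MIC.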

Staphylococcus aureus [11] = assay: Bacteriostatic activity against Panton-valentine leucocidin-positive community-acquired methicillin-resistant Staphylococcus aureus N4042228 infected in human THP-1 cells assessed as change in bacterial count after 24 hrs at pH 5.5; type: functional; in short: as §3
Staphylococcus aureus [12] = assay: Antimicrobial activity against Panton-valentine leucocidin-positive community-acquired methicillin-resistant Staphylococcus aureus STA 44 infected in human THP-1 cells assessed as bacterial count per mg of cell protein at high extracellular compound concentration after 24 hrs; type: functional; in short: as §1

Question: How did the log10cfu (Staphylococcus aureus [1]) turn out when `Nc1nc(/C(=N/O)C(=O)N[C@@H]2C(=O)N3C(C(=O)O)=C(/C=C4\CCN([C@@H]5CCNC5)C4=O)CS[C@H]23)ns1` [CEFTOBIPROLE] was run?
Answer: -1.02

Question: And the log10cfu (Staphylococcus aureus [2])?
Answer: -0.89

Question: And the log10cfu (Staphylococcus aureus [3])?
Answer: -1.04

Question: And the log10cfu (Staphylococcus aureus [4])?
Answer: -1.21

Question: What about the EC50 (Staphylococcus aureus [5]) of the same compound?
Answer: 0.35 mg/L (≈ 0.655 µM)

Question: What about the “fold change (FC)” value (Staphylococcus aureus [6]) of the same compound?
Answer: 4

Question: And the log10cfu (Staphylococcus aureus [7])?
Answer: -1.34

Question: And the IC50 (MecA)?
Answer: 8 µM

Question: What about the EC50 (Staphylococcus aureus [8]) of the same compound?
Answer: 0.88 mg/L (≈ 1.65 µM)

Question: What about the log10cfu (Staphylococcus aureus [9]) of the same compound?
Answer: 2.58

Question: And the Activity (Staphylococcus aureus [10])?
Answer: 1.97 × MIC

Question: And the Activity (Staphylococcus aureus [11])?
Answer: 1.45 × MIC

Question: What about the log10cfu (Staphylococcus aureus [12]) of the same compound?
Answer: -1.02

— ChEMBL document CHEMBL1649438, “Activities of ceftobiprole and other cephalosporins against extracellular and intracellular (THP-1 macrophages and keratinocytes) forms of methicillin-susceptible and methicillin-resistant Staphylococcus aureus” (Antimicrob Agents Chemother, 2009)
